procasp3 activ: activates human procaspase-3; P42574; recombinant procaspase-3 D3A, Ac-DEVD-pNA absorbance 405 nm; activation, % at 8.5 µM; hit rate 0.11% among 330,000;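 active = activation above the mean of all tested compounds plus 3 SD, cut at about 21% in these data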
Target sequence (P42574 whole entry D9A/D28A/D175A): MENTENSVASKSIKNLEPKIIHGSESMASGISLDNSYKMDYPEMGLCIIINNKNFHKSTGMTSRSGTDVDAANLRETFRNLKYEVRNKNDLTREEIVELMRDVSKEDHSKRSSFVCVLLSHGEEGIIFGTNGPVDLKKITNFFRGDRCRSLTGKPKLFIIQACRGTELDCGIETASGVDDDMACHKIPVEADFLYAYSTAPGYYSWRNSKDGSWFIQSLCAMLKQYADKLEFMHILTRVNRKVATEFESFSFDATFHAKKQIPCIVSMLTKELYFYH
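Assay system: Procaspase-3 D3A mutant, all three cleavage aspartates alanine. Buffer or medium: Zinc-free HEPES saline buffer with Triton X-100. Times: 1 h compound preincubation, 2 h substrate hydrolysis at 25 °C. Measured by: 405 nm absorbance of p-nitroaniline, reads at 0 and 120 min. Read-out basis: percent activation relative to control range. Replicates: singlicate.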
proCasp7 act: activates human procaspase-7, counter-screen for procaspase-3 activators | P55210 | recombinant procaspase-7, Ac-DEVD-pNA absorbance 405 nm; D23A/D198A/D206A triple mutant, cannot self-cleave; scale: DMSO 0, 5 µM enzyme 100 | activation, % at 8.5 µM | hit rate 0.093% among 330,000 | AID 463210;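 active = percent activation above the screen-wide mean plus 3 SD, cut at about 25% in these data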
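Detection: p-Nitroaniline absorbance at 405 nm, read at 0 and 120 min; system: Uncleavable procaspase-7 mutant enzyme; evaluation: % activation from two-timepoint absorbance difference, scaled to controls; times: 1 h enzyme–compound preincubation and 2 h substrate reaction, both 25 °C; buffer or medium: Zinc-free HEPES pH 7.4 with 300 mM NaCl, 0.01% Triton X-100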
CHT inh: inhibitors of human choline transporter CHT | hit rate 0.86% among 310,000 | AID 488975 | B-score at 10 µM | Q9GZV3 | CHT-expressing cells, membrane potential dye, choline response; hits give low values;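 active = B-score over 3 SD under the library average, and starting fluorescence ratio not unusually high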;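 also: choline stimulus applied at its EC90 after an EC20 pre-addition; B-score computed on integrated fluorescence ratio after choline addition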
CHT PAM: allosteric activators of human choline transporter CHT; Q9GZV3; CHT-expressing cells, membrane potential dye, choline EC20; hits give high values; LV-AA mutant CHT in HEK293 cells; B-score at 10 µM; hit rate 0.49% among 310,000; AID 488977;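 active = initial fluorescence not abnormally high and integrated response B-score, plate-corrected, over 3 SD above library mean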
CHT inh conf: human CHT inhibition, confirmatory screen. shares compounds with CHT inh. CHT-expressing cells, choline membrane potential dye; LV-to-AA substituted CHT, HEK293 cells. CHT activity remaining % of control (hits give low values), % at 10 µM. hit rate 70% among 2,400;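 active = choline transporter activity left, mean of duplicates at 10 µM, below buffer-only control mean minus 3 SD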;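 also: depolarization triggered by choline at its EC90 following an EC20 pre-addition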
HEK293 MPD ctr: activity in parental HEK293 cells lacking CHT; shares compounds with CHT inh; membrane potential dye, choline response; active = decrease or increase beyond buffer ±3SD; membrane potential ratio readout (active if shifted either direction beyond buffer ±3SD; no single direction) at 10 µM; hit rate 4% among 2,400; AID 493222;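 also: parental cells lack the transporter so any hit is non-specific; ratio is peak minus trough fluorescence over baseline after EC90 choline challenge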
Hits are given with their value; n = inactive; x = not tested or not shown. This is a sample that favours compounds with a hit; in the whole collection about 1.3% have one here.

SMILES	procasp3 activ	proCasp7 act	CHT inh	CHT PAM	CHT inh conf	HEK293 MPD ctr
CCN(CC)C(=O)[C@H]1C[C@H](CC(=O)NC(C)(C)C)C(=O)N2CCc3c([nH]c4cc(CCC(=O)N(C)C)ccc34)[C@]12C	n	n	x	x	x	x
CC1CCC(NC(=O)c2cccc(S(=O)(=O)N3CCN(C)CC3)c2)CC1 (stereo unspecified)	n	n	-12.8	n	9.1%	n
CCCN(CC(=O)Nc1ccc(F)c(F)c1F)C(=O)Cn1c(=O)cnc2ccccc21	n	n	-11.5	n	8.6%	n
O=C(NC(=S)NNC(=O)c1ccc(Cl)cc1Cl)c1cccnc1	n	n	n	n	x	x
C/C(Cl)=C\Cn1c(O)c(N=O)c2ccccc21	n	n	-7.06	n	50.5%	n
COc1ccc(S(N)(=O)=O)cc1C(=O)OCC(=O)N1CCCC(C)C1 (stereo unspecified)	n	n	x	x	x	x
CC1=NN(c2ccccc2)C(=O)/C1=C/c1ccc(-c2ccc(C)c(C(=O)O)c2)o1	n	n	-6.17	n	42.1%	n
O=C(Nc1ccccc1Cl)c1ccc(S(=O)(=O)NCC2CCCO2)cc1 (stereo unspecified)	n	n	-6.42	n	30.9%	n
O=C(CCn1nnnc1CN1CCOCC1)N1CCC(c2cccc(Cl)c2)C1 (stereo unspecified)	n	n	n	n	x	x
C/C(=N\OCc1ccccc1)c1c(O)cc(C(C)C)n(-c2ccccc2)c1=O	n	n	n	n	x	x
CC(=O)Nc1c2c3c(cccc3n(C)c1=O)C(=O)c1ccccc1-2	n	n	-5.9	n	45%	2.4
CC(C)(C)c1cc(C(F)(F)F)nc(SCCCNC(=O)c2ccco2)n1	n	n	-5.5	n	n	n
CC1=NN(c2ccccc2)C(=O)/C1=C/c1ccc(Cl)cc1	x	x	n	n	x	x
COc1ccc(Cn2c(=O)c3[nH]cnc3n(-c3ccccc3C)c2=O)cc1	n	n	-5.5	n	56%	n
CCCc1cc(=O)oc2cc(C)cc(OC(C)C(=O)NCCCn3ccnc3)c12 (stereo unspecified)	n	n	n	n	x	x
CCCN1CCC(Oc2cccc(C(=O)NCCc3ccccc3)c2)CC1	n	n	-11.3	n	6.5%	n
COC(=O)Cn1c(CN2CCN(c3ccc(F)cc3)CC2)nc2c1c(=O)n(C)c(=O)n2C	n	n	-11	n	-12%	n
COc1cc(CN2CCNC(=O)C2CC(=O)NC2CCCC2)cc(OC)c1 (stereo unspecified)	n	n	n	n	x	x
CC(C)(C)NCC(O)Cn1cc(C=O)c2ccccc21 (stereo unspecified)	n	n	-5.67	n	49.6%	n
Cn1c2c(c(=O)c3ccccc31)CCCC2	n	n	-9	n	3.9%	n
O=[N+]([O-])c1nn(-c2ccc3c(c2)OCCO3)n(O)c1=Nc1ccc(Cl)cc1	n	n	n	n	x	x
O=C(Cc1ccc(Cl)cc1)SCc1ccccc1	n	n	x	x	x	x
O=C1CCN(CCc2ccccc2)CCN1CCSc1ccccc1	n	n	-5	n	50%	n
CC1(C)CCCN(C(=O)c2ccc3c(c2NCCO)C(=O)c2ccccc2C3=O)C1	n	n	-7.18	n	41.9%	2.56
CCCN(C(=O)c1c(CC)noc1C)c1c(N)n(Cc2ccccc2)c(=O)[nH]c1=O	n	n	n	n	x	x
SMILES	procasp3 activ	proCasp7 act	CHT inh	CHT PAM	CHT inh conf	HEK293 MPD ctr
Cc1ccc(S(=O)(=O)NC(CC(C)C)C(=O)NCCCn2nc(C)cc2C)cc1 (stereo unspecified)	n	n	x	x	x	x
Cc1ccc(S(=O)(=O)N2CCOCC2)cc1NC(=O)COC(=O)Cn1c(C)csc1=O	n	n	n	n	x	x
O=C1NC(=O)/C(=C\c2ccc(O)cc2O)S1	n	n	n	n	x	x
Cc1ccc2c(c1)N(C(=O)CCC(=O)NC1CCCCCC1)CCO2	n	n	n	n	x	x
CC[N+]1(CC)CC2=Cc3c(ccc4ccccc34)CC2C1 (stereo unspecified)	n	n	-6.4	n	46%	n
Cc1ccc(S(=O)(=O)Oc2ccccc2/C=C2/SC(=O)NC2=O)cc1	n	n	-5.97	n	56.7%	n
CCC(=O)c1ccc(OCc2ccc(C(=O)c3ccccc3)cc2)cc1	n	n	n	n	x	x
